Data published in ChEMBL document CHEMBL1165950, “Design and synthesis of new potent anticancer pyrazoles with high FLT3 kinase inhibitory selectivity” (Bioorg Med Chem, 2010).

Experiments:
Format in all cases: functional
[1] = test system: A498; experiment: Cytotoxicity against human A498 cells assessed as cell growth at 0.001 uM after 48 hrs by sulforhodamine B assay; conditions: A498, 48 h, read-out: Activity
Summary of the method: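 NCI-60 five-dose screen. Cells were grown in RPMI 1640 with 5% FBS and 2 mM L-glutamine, plated at 5000–40,000 cells/well and preincubated for 24 h. Time-zero plates were TCA-fixed. DMSO-solubilized drug was added at five concentrations (10-fold or ½-log serial dilutions) for 48 h at 37 °C, 5% CO2. Cells were TCA-fixed, stained with 0.4% SRB and read at 515 nm. Percent growth used time-zero, control and test absorbances.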

[2] = test system: NCI-H226; experiment: Cytotoxicity against human NCI-H226 cells assessed as cell growth at 0.001 uM after 48 hrs by sulforhodamine B assay; conditions: NCI-H226, 48 h, read-out: Activity
[3] = test system: HCT-15; experiment: Cytotoxicity against human HCT15 cells assessed as cell growth at 0.001 uM after 48 hrs by sulforhodamine B assay; conditions: HCT-15, 48 h, read-out: Activity
[4] = test system: NCI/ADR-RES; experiment: Growth inhibition of human NCI/ADR-RES cells after 48 hrs by sulforhodamine B assay; conditions: for CC50: read-out: LC50 (the source's name)
Summary of the method: (§1)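 NCI 60-cell screen, five-dose mode. Cells grown in RPMI 1640 with 5% FBS and 2 mM L-glutamine and plated at 5000-40,000 cells/well according to doubling time. After 24 h preincubation, a Tz plate was TCA-fixed. Five concentrations (10-fold or 1/2 log dilutions) were applied for 48 h at 37 °C. SRB staining read at 515 nm. IC50 taken from [(Ti-Tz)/(C-Tz)]×100 = 50.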

[5] = test system: RXF 393; experiment: Cytotoxicity against human RXF393 cells assessed as cell growth at 0.01 uM after 48 hrs by sulforhodamine B assay; conditions: RXF 393, 48 h, read-out: Activity
[6] = test system: SR; experiment: Cytotoxicity against human SR cells assessed as cell growth at 10 uM after 48 hrs by sulforhodamine B assay; conditions: read-out: Activity
[7] = Growth inhibition of human NCI60 cells at 10 uM after 48 hrs by sulforhodamine B assay relative to control; conditions: NCI60, 48 h, read-out: GI
Summary of the method: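 Single-dose NCI screen at 10 µM across the 60-line panel, 48 h exposure at 37 °C after a 24 h preincubation. Adherent cells were fixed with cold TCA and stained with 0.4% SRB, and absorbance was read at 515 nm. Inhibition % was taken as 100 minus growth %, and the mean across all lines was reported.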

[8] = test system: EKVX; experiment: Cytotoxicity against human EKVX cells assessed as cell growth at 0.001 uM after 48 hrs by sulforhodamine B assay; conditions: read-out: Activity
[9] = test system: T47D; experiment: Cytotoxicity against human T47D cells assessed as cell growth at 0.01 uM after 48 hrs by sulforhodamine B assay; conditions: read-out: Activity
[10] = test system: PC-3; experiment: Cytotoxicity against human PC3 cells assessed as cell growth at 100 nM after 48 hrs by sulforhodamine B assay; conditions: PC-3, 48 h, read-out: Activity
[11] = test system: EKVX; experiment: Cytotoxicity against human EKVX cells assessed as cell growth at 0.01 uM after 48 hrs by sulforhodamine B assay; conditions: read-out: Activity
[12] = test system: SNB-75; experiment: Cytotoxicity against human SNB75 cells assessed as cell growth at 10 uM; conditions: read-out: Activity
Summary of the method: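 NCI-60 screen: cells grown in RPMI 1640 with 5% FBS and 2 mM L-glutamine, plated at 5000–40,000 cells/well according to doubling time, and preincubated 24 h at 37 °C, 5% CO2. The single 10 µM dose (DMSO stock) was added, then incubated 48 h. Cells were TCA-fixed and stained with 0.4% SRB, read at 515 nm, and growth % calculated against time-zero and control plates.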

[13] = test system: NCI-H322M; experiment: Growth inhibition of human NCI-H322M cells after 48 hrs by sulforhodamine B assay; conditions: for CC50: read-out: LC50 (the source's name); summary of the method: as §1
[14] = test system: MOLT-4; experiment: Cytotoxicity against human MOLT4 cells assessed as cell growth at 100 nM after 48 hrs by sulforhodamine B assay; conditions: MOLT-4, 48 h, read-out: Activity
[15] = test system: HOP-62; experiment: Cytotoxicity against human HOP62 cells assessed as cell growth at 10 uM; conditions: read-out: Activity
Summary of the method: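 Single-dose NCI-60 screen at 10 µM. Cells were grown in RPMI 1640 with 5% FBS and 2 mM L-glutamine, then treated for 48 h at 37 °C. Protein was measured by SRB staining with absorbance at 515 nm. Percentage growth was recorded, and inhibition percentage was calculated as 100 minus growth percentage.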

[16] = test system: U-251; experiment: Cytotoxicity against human U251 cells assessed as cell growth at 1 uM after 48 hrs by sulforhodamine B assay; conditions: U-251, 48 h, read-out: Activity
[17] = test system: Malme-3M; experiment: Cytotoxicity against human MALME-3M cells assessed as cell growth at 1 uM after 48 hrs by sulforhodamine B assay; conditions: read-out: Activity
[18] = test system: U-251; experiment: Cytotoxicity against human U251 cells assessed as cell growth at 100 nM after 48 hrs by sulforhodamine B assay; conditions: U-251, 48 h, read-out: Activity
[19] = test system: MDA-MB-468; experiment: Cytotoxicity against human MDA-MB-468 cells assessed as cell growth at 100 nM after 48 hrs by sulforhodamine B assay; conditions: MDA-MB-468, 48 h, read-out: Activity
[20] = test system: SF-539; experiment: Growth inhibition of human SF539 cells after 48 hrs by sulforhodamine B assay; conditions: SF-539, 48 h; for CC50: read-out: LC50 (the source's name); summary of the method: as §1
[21] = test system: TK-10; experiment: Cytotoxicity against human TK10 cells assessed as cell growth at 100 nM after 48 hrs by sulforhodamine B assay; conditions: TK-10, 48 h, read-out: Activity
[22] = test system: SW-620; experiment: Cytotoxicity against human SW620 cells assessed as cell growth at 1 uM after 48 hrs by sulforhodamine B assay; conditions: SW-620, 48 h, read-out: Activity
[23] = test system: SW-620; experiment: Cytotoxicity against human SW620 cells assessed as cell growth at 100 nM after 48 hrs by sulforhodamine B assay; conditions: SW-620, 48 h, read-out: Activity
[24] = test system: SF-539; experiment: Cytotoxicity against human SF539 cells assessed as cell growth at 0.001 uM after 48 hrs by sulforhodamine B assay; conditions: SF-539, 48 h, read-out: Activity
[25] = test system: SN12C; experiment: Cytotoxicity against human SN12C cells assessed as cell growth at 10 uM after 48 hrs by sulforhodamine B assay; conditions: read-out: Activity
[26] = test system: NCI-H460; experiment: Growth inhibition of human NCI-H460 cells after 48 hrs by sulforhodamine B assay; conditions: NCI-H460, 48 h; for CC50: read-out: LC50 (the source's name); summary of the method: as §1
[27] = test system: LOX IMVI; experiment: Cytotoxicity against human LOXIMVI cells assessed as cell growth at 1 uM after 48 hrs by sulforhodamine B assay; conditions: read-out: Activity
[28] = test system: UACC-257; experiment: Cytotoxicity against human UACC257 cells assessed as cell growth at 0.01 uM after 48 hrs by sulforhodamine B assay; conditions: UACC-257, 48 h, read-out: Activity
[29] = test system: OVCAR-3; experiment: Cytotoxicity against human OVCAR-3 cells assessed as cell growth at 1 uM after 48 hrs by sulforhodamine B assay; conditions: OVCAR-3, 48 h, read-out: Activity

Row | SMILES | growth at 0.001 µM [1] | growth at 0.001 µM [2] | growth at 0.001 µM [3] | GI50 [4] | TGI [4] | CC50 [4] | growth at 0.01 µM [5] | growth at 10 µM [6] | inhibition of growth at 10 µM [7] | growth at 0.001 µM [8] | growth at 0.01 µM [9] | growth at 0.1 µM [10] | growth at 0.01 µM [11] | growth at 10 µM [12] | GI50 [13] | TGI [13] | CC50 [13] | growth at 0.1 µM [14] | growth at 10 µM [15] | growth at 1 µM [16] | also measured
1 | Cc1cc(O)cc(-c2nn(CC#N)cc2-c2ccnc(-c3ccc(Oc4ccccc4)cc3)c2)c1 | 88% | 92% | 94% | 2.06 µM | 4.56 µM | 15.8 µM | 90% | -12% | 46.6% | 103% | 86% | 81% | 94% | 40% | 5.68 µM | 19.2 µM | 48.6 µM | 79% | 99.3% | -97% | growth at 1 µM [17]: -75%; growth at 0.1 µM [18]: 88%; growth at 0.1 µM [19]: 88%; GI50 [20]: 3.38 µM; TGI [20]: 13.5 µM; CC50 [20]: 44 µM; growth at 0.1 µM [21]: 102%; growth at 1 µM [22]: -52%; growth at 0.1 µM [23]: 92%; growth at 0.001 µM [24]: 88%; growth at 10 µM [25]: -87%; GI50 [26]: 1.87 µM; TGI [26]: 3.58 µM; CC50 [26]: 6.85 µM; growth at 1 µM [27]: -91%; growth at 0.01 µM [28]: 80%; growth at 1 µM [29]: -63%
2 | COc1cc(C)cc(-c2nn(CC#N)cc2-c2ccc(-c3cccc(C(C)=O)c3)nc2)c1 | 76% | 95% | 95% | 1.31 µM | 6.06 µM | > 100 µM | 89% | 28% | 78.7% | 99% | 93% | 85% | 99% | -23.9% | 4.36 µM | 50.8 µM | > 100 µM | 84% | 32.1% | 6% | growth at 1 µM [17]: 38%; growth at 0.1 µM [18]: 95%; growth at 0.1 µM [19]: 9%; GI50 [20]: 1.73 µM; TGI [20]: 4.65 µM; CC50 [20]: > 100 µM; growth at 0.1 µM [21]: 101%; growth at 1 µM [22]: 4%; growth at 0.1 µM [23]: 56%; growth at 0.001 µM [24]: 94%; growth at 10 µM [25]: 18%; GI50 [26]: 2.04 µM; TGI [26]: 5.72 µM; CC50 [26]: 26.6 µM; growth at 1 µM [27]: 23%; growth at 0.01 µM [28]: 85%; growth at 1 µM [29]: -61%
